# Reference: ChEMBL document CHEMBL5154815, “A Series of Substituted Bis-Aminotriazines Are Activators of the Natriuretic Peptide Receptor C” (J Med Chem, 2022)
# The source made the active and inactive calls. No cut-off for these calls is given here.
# Assays:
# [1] = target: T1, Atrial natriuretic peptide receptor 2 (Homo sapiens) (UniProt P20594); assay: Agonist activity at NPRB in human HeLa cells assessed as increased cGMP formation at 1 uM incubated for 30 mins in presence of IBMX by ELISA; type: cell-based; conditions: filed as agonist
# T1 sequence (whole entry): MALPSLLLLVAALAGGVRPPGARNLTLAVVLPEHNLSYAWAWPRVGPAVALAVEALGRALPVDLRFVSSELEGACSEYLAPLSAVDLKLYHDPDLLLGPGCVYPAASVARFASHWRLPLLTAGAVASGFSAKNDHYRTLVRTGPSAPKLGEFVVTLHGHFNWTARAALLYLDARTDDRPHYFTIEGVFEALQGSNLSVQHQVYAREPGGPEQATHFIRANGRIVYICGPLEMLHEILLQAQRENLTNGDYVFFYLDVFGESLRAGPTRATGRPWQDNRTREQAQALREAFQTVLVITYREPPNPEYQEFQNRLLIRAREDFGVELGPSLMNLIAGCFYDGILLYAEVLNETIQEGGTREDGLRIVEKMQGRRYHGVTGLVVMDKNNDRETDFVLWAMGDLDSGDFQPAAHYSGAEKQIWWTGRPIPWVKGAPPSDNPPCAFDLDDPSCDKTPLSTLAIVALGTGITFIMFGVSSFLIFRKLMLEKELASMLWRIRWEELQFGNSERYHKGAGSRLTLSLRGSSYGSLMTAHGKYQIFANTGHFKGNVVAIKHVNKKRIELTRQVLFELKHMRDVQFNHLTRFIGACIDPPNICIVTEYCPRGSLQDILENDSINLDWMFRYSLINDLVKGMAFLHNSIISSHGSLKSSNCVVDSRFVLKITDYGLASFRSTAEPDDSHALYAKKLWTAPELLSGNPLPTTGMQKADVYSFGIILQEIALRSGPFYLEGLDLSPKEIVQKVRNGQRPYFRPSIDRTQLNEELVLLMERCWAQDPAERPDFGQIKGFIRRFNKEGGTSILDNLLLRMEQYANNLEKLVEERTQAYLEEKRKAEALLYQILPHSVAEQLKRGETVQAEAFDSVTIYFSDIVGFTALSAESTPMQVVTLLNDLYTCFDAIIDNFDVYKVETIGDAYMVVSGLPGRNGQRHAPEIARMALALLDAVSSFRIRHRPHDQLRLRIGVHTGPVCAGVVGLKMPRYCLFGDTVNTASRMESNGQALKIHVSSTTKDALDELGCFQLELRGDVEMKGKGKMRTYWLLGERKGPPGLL
# In short: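 HeLa cells grown in high-glucose DMEM with 10% heat-inactivated bovine serum, penicillin and streptomycin at 5% CO2. Medium was changed on the assay day, then cells equilibrated 4 h. ANP, CNP and cANF4–23 (1 μM) or test compounds (10 μM) were added with IBMX (1 mM) for 30 min. Lysis used 1% Triton-X/0.1 M HCl. Supernatant cGMP was read by ELISA and normalized to BCA protein; points are independent biological replicates.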
# [2] = target: Cytochrome P450 2C9 (Homo sapiens, UniProt P11712); assay: Inhibition of CYP2C9 in human liver microsomes using diclofenac as substrate preincubated for 10 mins followed by NADPH addition and measured after 10 mins by LC/MS/MS analysis
# Chain of Cytochrome P450 2C9 (P11712 whole entry): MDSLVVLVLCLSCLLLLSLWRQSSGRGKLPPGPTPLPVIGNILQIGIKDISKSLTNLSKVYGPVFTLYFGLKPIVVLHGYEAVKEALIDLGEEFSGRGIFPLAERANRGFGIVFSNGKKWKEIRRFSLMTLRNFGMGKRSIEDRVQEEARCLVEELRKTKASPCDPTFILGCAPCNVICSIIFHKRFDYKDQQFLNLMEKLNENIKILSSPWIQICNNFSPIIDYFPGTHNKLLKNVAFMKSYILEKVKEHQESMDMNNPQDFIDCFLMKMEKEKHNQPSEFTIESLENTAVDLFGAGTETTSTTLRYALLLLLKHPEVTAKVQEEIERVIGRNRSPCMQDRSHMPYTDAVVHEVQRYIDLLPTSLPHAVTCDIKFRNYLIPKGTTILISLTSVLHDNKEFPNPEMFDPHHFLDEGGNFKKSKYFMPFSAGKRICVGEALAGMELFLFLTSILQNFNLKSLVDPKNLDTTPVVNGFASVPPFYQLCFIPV
# [3] = Stability of compound in pooled human plasma assessed as half life measured upto 120 mins by LC/MS/MS analysis; conditions: 2 h
# [4] = target: T2, Atrial natriuretic peptide receptor 3 (Rattus norvegicus, UniProt P41740); assay: Agonist activity at NPRC in rat aorta assessed as vasorelaxation by Organ bath assay; type: tissue-based
# T2 sequence (P41740 whole entry): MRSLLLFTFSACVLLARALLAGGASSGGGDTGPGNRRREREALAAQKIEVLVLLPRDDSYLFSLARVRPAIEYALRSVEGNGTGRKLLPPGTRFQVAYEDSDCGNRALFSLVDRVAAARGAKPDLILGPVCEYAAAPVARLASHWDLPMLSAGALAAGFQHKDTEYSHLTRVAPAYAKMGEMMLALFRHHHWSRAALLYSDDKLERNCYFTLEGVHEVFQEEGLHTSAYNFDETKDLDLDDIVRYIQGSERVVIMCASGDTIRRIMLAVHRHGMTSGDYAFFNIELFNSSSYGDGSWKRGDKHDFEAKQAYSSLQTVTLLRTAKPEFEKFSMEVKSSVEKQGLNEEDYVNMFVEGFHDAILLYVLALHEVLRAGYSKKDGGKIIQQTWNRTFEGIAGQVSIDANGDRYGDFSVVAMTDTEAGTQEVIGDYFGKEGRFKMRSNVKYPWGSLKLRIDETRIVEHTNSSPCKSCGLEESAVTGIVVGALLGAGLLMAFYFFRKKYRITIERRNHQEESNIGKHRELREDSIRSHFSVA
# [5] = Solubility of compound in PBS at 10 mM after 3 hrs by UV analysis; conditions: buffer, 10000 µM
# [6] = target: T3, Atrial natriuretic peptide receptor 3 (Homo sapiens, UniProt P17342); assay: Binding affinity to CM5 sensor chip immobilized human NPR-C (27 to 541 residues) assessed as dissociation constant by surface plasmon resonance analysis
# T3 sequence (P17342 whole entry): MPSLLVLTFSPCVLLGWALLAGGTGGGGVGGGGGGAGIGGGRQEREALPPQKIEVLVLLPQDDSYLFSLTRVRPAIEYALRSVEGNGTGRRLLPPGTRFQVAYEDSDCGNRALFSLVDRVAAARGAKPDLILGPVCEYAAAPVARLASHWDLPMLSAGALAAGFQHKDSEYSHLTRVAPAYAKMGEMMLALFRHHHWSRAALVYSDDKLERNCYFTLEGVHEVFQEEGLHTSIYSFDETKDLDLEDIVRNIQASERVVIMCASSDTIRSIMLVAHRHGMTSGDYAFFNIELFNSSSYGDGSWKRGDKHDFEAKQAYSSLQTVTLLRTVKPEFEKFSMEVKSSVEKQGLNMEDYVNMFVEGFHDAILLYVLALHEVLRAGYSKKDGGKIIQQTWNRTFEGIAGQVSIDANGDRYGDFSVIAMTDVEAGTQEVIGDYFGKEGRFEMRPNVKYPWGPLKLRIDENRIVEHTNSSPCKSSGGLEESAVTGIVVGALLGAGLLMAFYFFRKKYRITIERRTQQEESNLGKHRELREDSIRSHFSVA
# [7] = Permeability of the compound in PBS at pH 7.4 incubated for 5 hrs by LC/MS based PAMPA assay; conditions: pH 7.4, 5 h
# [8] = target: T4, Cytochrome P450 2C8 (Homo sapiens, UniProt P10632); assay: Inhibition of CYP2C8 in human liver microsomes using amodiaquine as a substrate preincubated for 10 mins followed by NADPH addition and measured after 10 mins by LC/MS/MS analysis
# T4 sequence (P10632 whole entry): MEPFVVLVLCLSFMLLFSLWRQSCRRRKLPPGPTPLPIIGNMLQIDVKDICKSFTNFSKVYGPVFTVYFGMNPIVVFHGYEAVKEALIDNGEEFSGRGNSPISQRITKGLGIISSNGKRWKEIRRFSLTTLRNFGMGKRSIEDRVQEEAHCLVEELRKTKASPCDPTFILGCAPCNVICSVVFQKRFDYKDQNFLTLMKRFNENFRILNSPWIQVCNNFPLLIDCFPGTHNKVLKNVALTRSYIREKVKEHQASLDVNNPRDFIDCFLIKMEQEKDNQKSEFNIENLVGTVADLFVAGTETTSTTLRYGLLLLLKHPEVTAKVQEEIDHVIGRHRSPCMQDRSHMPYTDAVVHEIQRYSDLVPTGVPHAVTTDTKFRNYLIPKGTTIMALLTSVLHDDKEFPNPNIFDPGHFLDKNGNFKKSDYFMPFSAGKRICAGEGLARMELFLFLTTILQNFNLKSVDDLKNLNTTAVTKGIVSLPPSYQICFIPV
# [9] = Protein binding in human plasma by equilibrium dialysis assay
# [10] = target: T5, Cytochrome P450 3A4 (Homo sapiens, UniProt P08684); assay: Inhibition of CYP3A4 in human liver microsomes using midazolam as a substrate preincubated for 10 mins followed by NADPH addition and measured after 20 mins by LC/MS/MS analysis
# T5 sequence (P08684 whole entry): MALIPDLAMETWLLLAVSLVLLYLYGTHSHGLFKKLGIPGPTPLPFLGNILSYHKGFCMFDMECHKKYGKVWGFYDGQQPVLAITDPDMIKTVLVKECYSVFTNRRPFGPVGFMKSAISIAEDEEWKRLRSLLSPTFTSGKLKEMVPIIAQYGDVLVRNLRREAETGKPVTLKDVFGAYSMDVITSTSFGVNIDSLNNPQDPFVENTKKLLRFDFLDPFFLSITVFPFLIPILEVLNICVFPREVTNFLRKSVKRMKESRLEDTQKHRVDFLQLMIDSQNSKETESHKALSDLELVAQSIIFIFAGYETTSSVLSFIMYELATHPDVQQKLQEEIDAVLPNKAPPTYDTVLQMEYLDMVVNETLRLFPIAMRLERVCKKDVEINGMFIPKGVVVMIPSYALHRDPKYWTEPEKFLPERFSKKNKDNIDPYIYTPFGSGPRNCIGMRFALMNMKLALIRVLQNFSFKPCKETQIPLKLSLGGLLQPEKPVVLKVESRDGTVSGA
# [11] = Stability in Sprague-Dawley rat hepatocytes assessed as clearance per […] at 1 uM after 20 mins by LC-MS/MS analysis; type: ADME, cell-based, Hepatocyte
# [12] = target: T5, Cytochrome P450 3A4; assay: Inhibition of CYP3A4 in human liver microsomes using testosterone as a substrate preincubated for 10 mins followed by NADPH addition and measured after 10 mins by LC/MS/MS analysis
# [13] = target: T2, Atrial natriuretic peptide receptor 3; assay: Agonist activity at NPRC in rat small mesenteric arteries assessed as vasorelaxation by Organ bath assay; type: tissue-based, Artery
# [14] = target: T6, Cytochrome P450 1A2 (Homo sapiens, UniProt P05177); assay: Inhibition of CYP1A2 in human liver microsomes using phenacetin as substrate preincubated for 10 mins followed by NADPH addition and measured after 10 mins by LC/MS/MS analysis
# T6 sequence (P05177 whole entry): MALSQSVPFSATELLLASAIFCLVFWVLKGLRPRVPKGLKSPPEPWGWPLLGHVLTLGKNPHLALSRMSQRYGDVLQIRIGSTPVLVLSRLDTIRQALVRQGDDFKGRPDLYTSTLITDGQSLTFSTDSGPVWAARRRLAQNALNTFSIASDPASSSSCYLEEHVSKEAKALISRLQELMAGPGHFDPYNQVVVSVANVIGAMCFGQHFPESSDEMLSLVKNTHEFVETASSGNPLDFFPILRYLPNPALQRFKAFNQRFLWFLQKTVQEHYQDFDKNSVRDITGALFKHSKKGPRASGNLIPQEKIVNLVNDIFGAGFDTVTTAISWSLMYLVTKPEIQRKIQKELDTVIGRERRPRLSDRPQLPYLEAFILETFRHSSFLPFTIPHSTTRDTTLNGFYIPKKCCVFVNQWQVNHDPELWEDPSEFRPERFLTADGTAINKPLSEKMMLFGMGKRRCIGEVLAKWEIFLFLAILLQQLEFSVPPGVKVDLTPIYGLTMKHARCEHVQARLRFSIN
# [15] = target: Cytochrome P450 2C19 (Homo sapiens, UniProt P33261); assay: Inhibition of CYP2C19 in human liver microsomes using S-mephenytoin as substrate preincubated for 10 mins followed by NADPH addition and measured after 20 mins by LC/MS/MS analysis
# Chain of Cytochrome P450 2C19 (P33261 whole entry): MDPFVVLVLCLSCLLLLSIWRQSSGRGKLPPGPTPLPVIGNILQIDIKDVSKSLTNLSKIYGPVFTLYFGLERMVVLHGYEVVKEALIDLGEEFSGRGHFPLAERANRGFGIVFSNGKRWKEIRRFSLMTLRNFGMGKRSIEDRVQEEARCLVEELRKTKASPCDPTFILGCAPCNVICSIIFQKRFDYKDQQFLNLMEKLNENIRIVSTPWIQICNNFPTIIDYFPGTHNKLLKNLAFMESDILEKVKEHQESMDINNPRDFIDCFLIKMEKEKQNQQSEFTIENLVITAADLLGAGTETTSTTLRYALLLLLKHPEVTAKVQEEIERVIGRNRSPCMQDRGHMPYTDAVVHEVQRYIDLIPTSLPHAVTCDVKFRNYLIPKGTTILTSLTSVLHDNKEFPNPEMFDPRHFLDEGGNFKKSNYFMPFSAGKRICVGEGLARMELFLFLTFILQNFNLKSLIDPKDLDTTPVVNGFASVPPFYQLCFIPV
# [16] = rat, hepatocytes, 20 min, 1 µM
SMILES,Activity [1],IC50 [2] [µM],t1/2 [3] [h],EC50 [4] [µM],solubility [5] [mg/mL],Kd [6] [µM],Papp [7],IC50 [8] [µM],PPB [9] [%],IC50 [10] [µM],CLH [11] [µL/min],IC50 [12] [µM],EC50 [13] [µM],IC50 [14] [µM],IC50 [15] [µM],t1/2 [16] [h]
CC[C@H](C)[C@@H]1NC(=O)[C@H](CCCNC(=N)N)NC(=O)[C@H](CC(=O)O)NC(=O)[C@H](CCSC)NC(=O)[C@H](CCCNC(=N)N)NC(=O)CNC(=O)CNC(=O)[C@H](Cc2ccccc2)NC(=O)[C@@H](NC(=O)[C@H](CO)NC(=O)[C@H](CO)NC(=O)[C@H](CCCNC(=N)N)NC(=O)[C@H](CCCNC(=N)N)NC(=O)[C@H](CC(C)C)NC(=O)[C@@H](N)CO)CSSC[C@@H](C(=O)N[C@@H](CC(N)=O)C(=O)N[C@@H](CO)C(=O)N[C@@H](Cc2ccccc2)C(=O)N[C@@H](CCCNC(=N)N)C(=O)N[C@@H](Cc2ccc(O)cc2)C(=O)O)NC(=O)CNC(=O)[C@H](CC(C)C)NC(=O)CNC(=O)[C@H](CO)NC(=O)[C@H](CCC(N)=O)NC(=O)[C@H](C)NC(=O)CNC1=O,Active,–,–,–,–,–,–,–,–,–,–,–,–,–,–,–
CC(=O)Nc1ccc(Nc2ncnc(N[C@@H](CC(C)C)C(=O)O)n2)cc1,–,> 50,> 1,6.2,> 71.68,220,< 0.001 10^-6 cm/s,> 50,85.4,> 50,< 6.4,> 50,22.2,> 50,> 50,3.613
